Activity data for 7 compounds are collected here from ChEMBL document CHEMBL1144512, “Synthesis and trypanocidal activity of ent-kaurane glycosides” (2007).

Calls of active or inactive are those of the source. No cut-off for these calls is given here.

Assay [1] has as its system Trypanosoma cruzi. Nature of the assay: Trypanocidal activity against Trypanosoma cruzi Y blood stream trypomastigotes assessed as parasite lysis at 2.50 mM relative to control. In kind it is functional. The procedure, abridged:
(§1)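 Infected blood with Y-strain bloodstream trypomastigotes was exposed to compound in 1% DMSO plus TCM199 at final 0.31–5.0 mM. Tubes were incubated 24 h at 4C. An aliquot was examined microscopically and parasites counted. Activity was calculated as percent parasite reduction versus negative control (1% DMSO + TCM199). DMSO and gentian violet control tubes were run in parallel.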

Assay [2] has as its system Trypanosoma cruzi. Nature of the assay: Trypanocidal activity against Trypanosoma cruzi Y blood stream trypomastigotes assessed as parasite lysis at 0.31 mM relative to control. Type of assay: functional. The procedure, abridged: as §1
Assay [3] deals with Trypanosoma cruzi. The assay is described as follows: Trypanocidal activity against Trypanosoma cruzi Y blood stream trypomastigotes assessed as parasite lysis at 0.63 mM relative to control. In kind it is functional. A digest of the protocol:
as §1

Assay [4] relates to Trypanosoma cruzi. Nature of the assay: Trypanocidal activity against Trypanosoma cruzi Y blood stream trypomastigotes assessed as parasite lysis at 1.25 mM relative to control. In kind it is functional. A digest of the protocol: as §1
Assay [5] has as its system Trypanosoma cruzi. The assay is described as follows: Trypanocidal activity against blood stream Trypanosoma cruzi Y trypomastigotes assessed as parasite lysis at 5 mM relative to control. In kind it is functional. The procedure, abridged: as §1
Assay [6] concerns Trypanosoma cruzi. The assay is described as follows: Trypanocidal activity in Swiss albino mouse inoculated with Trypanosoma cruzi Y blood trypomastigotes assessed as parasitaemia reduction administered after 7th day of inoculation at 250 mg/kg, po after 4 hrs relative to control. Type of assay: functional. More on the design: scale not given: the % may be the effect or the level left. The procedure, abridged: (§2)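 Male Swiss albino mice (18–20 g, 30 days old) were infected ip with 5×10^4 Y-strain blood trypomastigotes. At peak parasitaemia (day 7), a single oral 250 mg/kg dose in DMSO 0.1 mL plus LIT 0.9 mL was given. Circulating parasites were counted microscopically before and 4 and 6 h after dosing. Percent reduction was taken versus pre-treatment count, with three mice per group, mean ± SD, and Split-Plot test.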

In assay [7] the test system is Trypanosoma cruzi. Nature of the assay: Trypanocidal activity in Swiss albino mouse inoculated with Trypanosoma cruzi Y blood trypomastigotes assessed as parasitaemia reduction administered after 7th day of inoculation at 250 mg/kg, po after 6 hrs relative to control. In kind it is functional. More on the design: scale not given: the % may be the effect or the level left. A digest of the protocol: as §2

Assay [8] deals with Blood. Nature of the assay: Induction of total haemolysis in Albino mouse blood infected with Trypanosoma cruzi Y at 5 mM. In kind it is functional, tissue-based. A digest of the protocol:
(§3)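 Erythrocyte lysis was scored in the in vitro trypomastigote tubes as partial or total haemolysis. Infected blood (0.2 mL) was mixed with compound in 1% DMSO plus TCM199 at final 0.31, 0.63, 1.25, 2.50 and 5.0 mM. Tubes were incubated 24 h at 4C and examined microscopically.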

The test system of assay [9] is Blood. Nature of the assay: Induction of total haemolysis in Albino mouse blood infected with Trypanosoma cruzi Y at 2.5 mM. In kind it is functional, tissue-based. The procedure, abridged: as §3
The test system of assay [10] is Blood. Nature of the assay: Induction of total haemolysis in Albino mouse blood infected with Trypanosoma cruzi Y at 1.25 mM. In kind it is functional, tissue-based. The procedure, abridged: as §3

`CN(C)c1ccc(C(=C2C=CC(=[N+](C)C)C=C2)c2ccc(N(C)C)cc2)cc1.[Cl-]` [GENTIAN VIOLET]: the Activity in assay [1] came out at 100%; in [2], 67%; in assay [3], 100%; in assay [4], 100%.

Consider `COC(=O)[C@]1(C)CCC[C@@]2(C)C3CC[C@@H]4C[C@@]3(CCC21)C[C@@H]4CO` (stereo partly specified), for which the Activity was determined as 100% in [5], 100% in assay [1], 45% in assay [2] and 94% in assay [3].

For `C=C1C[C@@]23CCC4[C@](C)(CO[C@@H]5O[C@@H](CO)[C@H](O)[C@@H](O)[C@@H]5OC(C)=O)CCC[C@@]4(C)C2CC[C@@H]1C3` (stereo partly specified), the results for the Activity in assay [5], in assay [1] and in assay [4] were 56%, 0% and 0%, respectively.

For `C=C1C[C@@]23CC[C@@H]4[C@](C)(CO)CCC[C@@]4(C)[C@@H]2CC[C@H]1C3`, the Activity was found to be 100% in assay [5], 72% in assay [1] and 66% in assay [4].

Turning to `C=C1C[C@@]23CCC4[C@@](C)(CCC[C@@]4(C)C(=O)OC)C2CC[C@@H]1C3` (stereo partly specified), the Activity in assay [5] is recorded as 100%; in assay [6], 56.5%; in assay [1] it was 100%; in assay [2], 45%; in assay [3] it was 48%; in assay [4], 88%. In addition, the Activity in assay [7] amounted to 51.5%.

As to `C=C1C[C@@]23CC[C@H]4[C@@](C)(CCC[C@@]4(C)C(=O)O)[C@@H]2CC[C@@H]1C3` [KAURENOIC ACID], the outcome in [8], in assay [9] and in assay [10] was Active. The Activity in assay [5] worked out at 100%; in assay [1], 100%; in assay [2] it was 0%; in [3], 90%; in [4] it was 100%.

Take `O=C(Cn1ccnc1[N+](=O)[O-])NCc1ccccc1` [BENZNIDAZOLE]: the Activity in [6] is recorded as 91.7%; in [7] it was 92.6%.
